Results gathered from unrelated publications.
Each line is one published result; the experiments were not run side by side.
Target: Serine/threonine-protein kinase tousled-like 1 (TLK1, Homo sapiens, UniProt Q9UKI8)
Sequence (Q9UKI8 1-766, as in one of the studies): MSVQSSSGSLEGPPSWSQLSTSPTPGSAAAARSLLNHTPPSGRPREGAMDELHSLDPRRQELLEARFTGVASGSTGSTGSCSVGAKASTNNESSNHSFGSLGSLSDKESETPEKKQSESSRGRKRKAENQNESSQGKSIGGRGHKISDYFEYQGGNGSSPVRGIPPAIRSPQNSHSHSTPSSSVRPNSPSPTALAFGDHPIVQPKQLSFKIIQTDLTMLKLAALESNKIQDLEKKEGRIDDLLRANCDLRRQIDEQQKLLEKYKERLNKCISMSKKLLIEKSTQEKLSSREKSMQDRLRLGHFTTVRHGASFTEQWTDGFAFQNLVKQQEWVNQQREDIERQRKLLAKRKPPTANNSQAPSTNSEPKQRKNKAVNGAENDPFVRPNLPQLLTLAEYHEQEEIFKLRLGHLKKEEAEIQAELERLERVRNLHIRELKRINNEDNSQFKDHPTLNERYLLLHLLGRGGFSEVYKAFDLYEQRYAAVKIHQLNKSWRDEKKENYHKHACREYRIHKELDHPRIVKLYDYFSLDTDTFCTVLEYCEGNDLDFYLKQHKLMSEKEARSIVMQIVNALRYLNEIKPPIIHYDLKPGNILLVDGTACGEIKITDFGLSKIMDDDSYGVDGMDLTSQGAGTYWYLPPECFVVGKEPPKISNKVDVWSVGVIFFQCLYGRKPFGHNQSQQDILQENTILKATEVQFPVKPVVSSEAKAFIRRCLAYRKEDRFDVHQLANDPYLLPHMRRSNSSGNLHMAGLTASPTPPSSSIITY

CN(C)C(=O)Cn1cc(-c2nc([C@@](C)(c3ccc(-c4cnc(N)nc4)cc3)C3CC3)no2)cn1  remaining binding (cell-free assay; competition with immobilised ligand; 1 µM): 100%
Cc1cnc(Nc2ccc(C(=O)N3CCC(N4CCCC4)CC3)cc2)nc1-c1cc2ccccc2s1  remaining binding (binding; competition with immobilised ligand; 1 µM): 21%
C[C@@H]1CCN(c2nccc(-c3cnn4ncccc34)n2)C1  remaining binding (binding; 1 µM): 79%
Nc1ncc2c(n1)-c1c([nH]c3ccc(C#CC4CC4)cc13)CCCC2  remaining binding (binding; competition with immobilised ligand; 1 µM): 87%
O=C(NC[C@@H]1[C@H]2CN(C(=O)OCc3cc(C(F)(F)F)cc(C(F)(F)F)c3)C[C@@H]12)c1ccc2[nH]nnc2c1  remaining binding (cell-free assay; competition with immobilised ligand; 1 µM): 68%
CN(c1nccc(-c2cnn3ncccc23)n1)C1CC1  remaining binding (binding; 1 µM): 100%
O=C(NCCCN1CCOCC1)c1ccc(Nc2ncc(Cl)c(-c3ccc(Cl)s3)n2)cc1  remaining binding (binding; competition with immobilised ligand; 1 µM): 75%
Cc1cnn2ncc(-c3ccnc(N(C)C)n3)c2c1  remaining binding (binding; 1 µM): 75%
COc1cnc(Nc2cccc(S(N)(=O)=O)c2)nc1N1CCN(c2ccccc2)CC1  remaining binding (binding; competition with immobilised ligand; 1 µM): 80%
O=C(Nc1cccnn1)N1CC(C/C=C/c2cncc(Oc3ccc(C(F)(F)F)cn3)n2)C1  remaining binding (cell-free assay; competition with immobilised ligand; 1 µM): 98%
O=C(NCCCN1CCOCC1)c1ccc(Nc2nccc(-c3cc4ccccc4s3)n2)cc1  remaining binding (binding; competition with immobilised ligand; 1 µM): 63%
CCS(=O)(=O)c1cc2cc(C[C@](O)(CC(C)(C)c3ccc(F)cc3C(N)=O)C(F)(F)F)[nH]c2cn1  remaining binding (cell-free assay; competition with immobilised ligand; 1 µM): 75%
COc1ncc2cc3ccccc3nc2c1C#N  remaining binding (cell-free assay; competition with immobilised ligand; 5 µM): 86%
c1cncc(-c2cccc(Nc3nccc(NC4CCCCC4)n3)c2)c1  remaining binding (binding; competition with immobilised ligand; 10 µM): 100%
N[C@@H]1CCN(c2nccc(-c3cnn4ncccc34)n2)C1  remaining binding (binding; 1 µM): 39%
O=C(NCC1CCOCC1)c1n[nH]cc1NC(=O)c1c(F)cccc1F  remaining binding (binding; competition with immobilised ligand; 1 µM): 87%
CC(=O)Nc1c(C(C)=O)c(=O)n(C)c2nc(-c3ccc(Cl)cc3Cl)c(-c3ccc(Cl)cc3)cc12  remaining binding (cell-free assay; competition with immobilised ligand; 1 µM): 100%
CN(C)c1nccc(-c2cnn3ncccc23)n1  remaining binding (binding; 1 µM): 92%
Cc1nccc(COC(=O)N2C[C@@H]3[C@@H](CNC(=O)c4ccc5[nH]nnc5c4)[C@@H]3C2)n1  remaining binding (cell-free assay; competition with immobilised ligand; 1 µM): 87%
F[C@@H]1CCN(c2nccc(-c3cnn4ncccc34)n2)C1  remaining binding (binding; 1 µM): 100%
